From ChEMBL document CHEMBL3085625, “Synthesis, biological evaluation and molecular modeling studies of some novel thiazolidinediones with triazole ring” (Eur J Med Chem, 2013)
In brackets after ≈: the same amount, converted by molar mass.

What was measured:
[1] = test system: HepG2; assay: Cytotoxicity against human HepG2 cells after 24 hrs by MTT assay; assay type: functional, cell-based; conditions: HepG2, 24 h
Procedure, shortened: (§1)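 MTT read-out: viable-cell mitochondrial dehydrogenase reduces tetrazolium to formazan, which is dissolved in DMSO and read at 570 nm. IC50 reported in μg/ml. Doxorubicin serves as positive control.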

[2] = Cytotoxicity against human IMR32 cells after 24 hrs by MTT assay; assay type: functional, cell-based; conditions: IMR-32, 24 h; procedure, shortened: as §1
[3] = Inhibition of alpha-glucosidase (unknown origin) using p-nitrophenyl-alpha-D-glucopyranoside as substrate assessed as p-nitrophenol formation incubated for 5 mins prior to substrate addition measured after 5 mins by spectrophotometry
Procedure, shortened: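 Test samples (5 mg/mL DMSO stock) in 100 mM phosphate buffer pH 6.8 preincubated 5 min with yeast α-glucosidase (0.76 U/mL) or crude rat intestinal enzyme (supernatant of sonicated acetone powder in saline, centrifuged). Then 5 mM p-nitrophenyl-α-D-glucopyranoside added; p-nitrophenol read at 405 nm after 5 min. Sample blanks without substrate; DMSO controls. Inhibition = (1−B/A)×100. Triplicate; IC50 by regression of mean inhibition.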

[4] = test system: MCF7; assay: Cytotoxicity against human MCF7 cells after 24 hrs by MTT assay; assay type: functional, cell-based; conditions: MCF7, 24 h; procedure, shortened: as §1

Structure (SMILES) | IC50 [3] [µg/mL] | IC50 [1] [µg/mL] | IC50 [2] [µg/mL] | IC50 [4] [µg/mL]
COc1cccc2c1C(=O)c1c(O)c3c(c(O)c1C2=O)C[C@@](O)(C(=O)CO)C[C@@H]3O[C@H]1C[C@H](N)[C@H](O)[C@H](C)O1 [DOXORUBICIN] |  | 0.6 (≈ 1.1 µM) | 0.8 (≈ 1.47 µM) | 
O=C1S/C(=C\c2ccc3c(c2)OCO3)C(=O)N1Cc1cn(CCc2ccccc2)nn1 | 0.3 (≈ 0.69 µM) | 31 (≈ 71.4 µM) | 52.6 (≈ 121 µM) | 30 (≈ 69 µM)
O=C1S/C(=C\c2ccc3c(c2)OCO3)C(=O)N1Cc1cn(-c2ccc(F)c(F)c2)nn1 | > 100 | > 100 | > 100 | > 100
O=C1S/C(=C\c2ccc3c(c2)OCO3)C(=O)N1Cc1cn(-c2ccccc2[N+](=O)[O-])nn1 | 0.1 (≈ 0.222 µM) | > 100 | > 100 | > 100
C[C@H]1O[C@H](O[C@H]2[C@H](O)[C@@H](O)[C@@H](O[C@H]3[C@H](O)[C@@H](O)C(O)O[C@@H]3CO)O[C@@H]2CO)[C@H](O)[C@@H](O)[C@@H]1N[C@H]1C=C(CO)[C@@H](O)[C@H](O)[C@H]1O (some centres not stated) [ACARBOSE] | 12.5 (≈ 19.4 µM) |  |  | 
CC(C)c1ccc(-n2cc(CN3C(=O)S/C(=C\c4ccc5c(c4)OCO5)C3=O)nn2)cc1 | 0.3 (≈ 0.669 µM) | 66 (≈ 147 µM) | 97.5 (≈ 217 µM) | 78 (≈ 174 µM)
O=C1S/C(=C\c2ccc3c(c2)OCO3)C(=O)N1Cc1cn(-c2ccc(Cl)c(F)c2)nn1 | > 100 | > 100 | > 100 | > 100

More lines, main results first:

IC50 [3] [µg/mL] | Structure (SMILES) | IC50 [1] [µg/mL] | IC50 [2] [µg/mL] | IC50 [4] [µg/mL]
75.5 (≈ 180 µM) | Cc1ccc(-n2cc(CN3C(=O)S/C(=C\c4ccc5c(c4)OCO5)C3=O)nn2)cc1 | > 100 | > 100 | > 100
33.6 (≈ 76.2 µM) | O=C1S/C(=C\c2ccc3c(c2)OCO3)C(=O)N1Cc1cn(-c2ccc(Cl)cc2)nn1 | > 100 | > 100 | > 100
> 100 | COc1ccc(C)cc1-n1cc(CN2C(=O)S/C(=C\c3ccc4c(c3)OCO4)C2=O)nn1 | 45 (≈ 99.9 µM) | 52.6 (≈ 117 µM) | 34 (≈ 75.5 µM)
> 100 | O=C1S/C(=C\c2ccc3c(c2)OCO3)C(=O)N1Cc1cn(-c2ccc(F)cc2)nn1 | > 100 | > 100 | 96.2 (≈ 227 µM)
40 (≈ 90.7 µM) | O=C1S/C(=C\c2ccc3c(c2)OCO3)C(=O)N1Cc1cn(-c2ccccc2Cl)nn1 | > 100 | > 100 | 87 (≈ 197 µM)
> 100 | CCCCCCn1cc(CN2C(=O)S/C(=C\c3ccc4c(c3)OCO4)C2=O)nn1 | 67 (≈ 162 µM) | 77.6 (≈ 187 µM) | 43 (≈ 104 µM)
